Consider seven compounds from ChEMBL document CHEMBL5252672, “Inhibition of mitochondrial metabolism by (-)-jerantinine A: synthesis and biological studies in triple-negative breast cancer cells” (RSC Med Chem, 2023).

In general, pIC50 refers to the negative decadic logarithm of the IC50, by convention in mol/L.

For series [1], the system named is MDA-MB-231. Put plainly: Antiproliferative activity against human MDA-MB-231 cells. In kind it is functional, cell-based. Summed up: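 MDA-MB-231 cells grown in RPMI-1640 with 10% FBS at 37°C, 5% CO2. Seeded at 2000 cells/well, then exposed to graded compound concentrations, medium renewed every 2–3 days. On day 5, viability read by CyQUANT fluorescence (cellular DNA content).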

The test system of series [2] is MDA-MB-231. Description: Induction of ROS generation in human MDA-MB-231 cells at 2.5 to 40 uM incubated for 24 hrs by bioluminescence assay. Type of series: functional, cell-based. The following applies: dose 2.5-40 µM. In short, it runs like this:
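MDA-MB-231 cells stably carrying the lentiviral OxiLuc oxidative-stress reporter, sorted by FACS for mStrawberry. Plated at 5x10³ cells/well the day before, then given escalating doses for 24 h. Bioluminescence imaged on an IVIS Spectrum, and per-well photon flux quantified as photons/s/sr/cm².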

Series [3] deals with MDA-MB-231. Description: Effect on metabolism in human MDA-MB-231 cells assessed as reduction in intracellular aspartate level at 5 uM incubated for 16 hrs by LC-MS based metabolomics analysis. Type of series: functional, cell-based. Summed up:
(§1)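 MDA-MB-231 cells in RPMI-1640 plus 10% FBS, treated 16 h with DMSO vehicle or compound at 5 μM. Untargeted metabolic profiling followed, with normalized metabolite levels compared between treated and vehicle groups.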

A short description of series [4]: Cytotoxicity against vincristine-resistant human VJ-300 cells. Type of series: functional, cell-based.
A short description of series [5]: Cytotoxicity against human MCF-10A cells. Type of series: toxicity, cell-based.
Series [6] relates to MDA-MB-231. Put plainly: Effect on metabolism in human MDA-MB-231 cells assessed as change in intracellular metabolite abundances at 5 uM incubated for 16 hrs by LC-MS based metabolomics analysis. Type of series: functional, cell-based. In short, it runs like this:
as §1

Series [7] is described as follows: Effect on metabolism in human MDA-MB-231 cells assessed as reduction in argininosuccinic-acid level at 5 uM incubated for 16 hrs by LC-MS based metabolomics analysis. More on the design: scale not given: the % may be the effect or the level left. Type of series: functional. Summed up: as §1
A short description of series [8]: Effect on metabolism in human MDA-MB-231 cells assessed as reduction in N-acetylaspartate level at 5 uM incubated for 16 hrs by LC-MS based metabolomics analysis. Type of series: functional. Also on record: scale not given: the % may be the effect or the level left. In short, it runs like this: as §1
Series [9] is described as follows: Effect on metabolism in human MDA-MB-231 cells assessed as reduction in carbamoyl aspartate level at 5 uM incubated for 16 hrs by LC-MS based metabolomics analysis. In kind it is functional. More on the design: scale not given: the % may be the effect or the level left. In short, it runs like this: as §1
A short description of series [10]: Inhibition of pyrimidine biosynthesis in human MDA-MB-231 cells assessed as fold increase in cytidine levels at 5 uM incubated for 16 hrs by LC-MS based metabolomics analysis. Type of series: functional. Summed up:
as §1

The next series has as its system MCF7. Description: Cytotoxicity against human MCF7 cells. Type of series: functional, cell-based.
In another series the test system is T47D. Put plainly: Cytotoxicity against human T47D cells. Type of series: functional, cell-based.

Each structure is given as a SMILES string. pIC50: −log10 of the molar value. Calls of active or inactive are those of the source. The rule behind the calls is not given here.

In the case of `CC[C@]12C=CCN3CC[C@]4(C(=C(C(=O)OC)C1)Nc1cc(OC)c(OS(=O)(=O)F)cc14)[C@@H]32`, in the series with MDA-MB-231 [1], the negative-log IC50 (pIC50) was 5.43. Moreover, the outcome in the series on MDA-MB-231 [2] and in the series with MDA-MB-231 [3] was inactive.
In the series with MDA-MB-231 [1], `CC[C@]12C=CCN3CC[C@@]4(C5=CC(=O)C(OC)=CC5=NC4=C(C(=O)OC)C1)[C@@H]32` had a pIC50 of 5.71. For the same compound, the outcome with MDA-MB-231 [2] was inactive.
`CC[C@]12C=CCN3CC[C@]4(C(=C(C(=O)OC)C1)Nc1ccc(OS(=O)(=O)F)cc14)[C@@H]32`: in the series with MDA-MB-231 [1], the pIC50 is 5.21. For the same compound, the result with MDA-MB-231 [2] was inactive.
Consider `CC[C@]12C=CCN3CC[C@]4(C(=C(C(=O)OC)C1)Nc1cc(OC)c(OC(C)=O)cc14)[C@@H]32` [JERANTININE A ACETATE], for which the negative logarithm of the IC50 (pIC50) in series [4] was 6.08; in the series on MDA-MB-231 [1], 5.59; in [5], 4.73.
For `CC[C@]12C=CCN3CC[C@]4(C(=C(C(=O)OC)C1)Nc1cc(OC)c(O)cc14)[C@@H]32` [JERANTININE A], the negative-log IC50 (pIC50) in the series on MDA-MB-231 [1] is 5.72; in series [5], 6.02; in the series with MCF7 it was 6.14; with T47D, 6.14. The result in the series on MDA-MB-231 [2], in the series on MDA-MB-231 [6] and with MDA-MB-231 [3] was Active. Besides, the Activity in series [7], in series [8] and in series [9] was 90% in each case. Further, the “fold change (FC)” value in [10] was 10.
In the case of `CC[C@]12C=CCN3CC[C@]4(C(=C(C(=O)OC)C1)Nc1ccc(O)cc14)[C@@H]32` [MELODININE P], in the series on MDA-MB-231 [1], the pIC50 was 5.97. Further, in the series on MDA-MB-231 [2], the result was Active.
On to `CC[C@]12C=CCN3CC[C@]4(C(=C(C(=O)OC)C1)Nc1ccccc14)[C@@H]32` [TABERSONINE], for which the pIC50 in the series on MDA-MB-231 [1] was 5.25. Further, the result in the series on MDA-MB-231 [2] was inactive.
